# Reference: ChEMBL document CHEMBL3259808, “Optimization of antitrypanosomatid agents: identification of nonmutagenic drug candidates with in vivo activity” (J Med Chem, 2014)
# Legend:
# [1] = Selectivity index, ratio of IC50 for human RBC to IC50 for Trypanosoma cruzi Sylvio X-10 amastigotes
# In short: (§1)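 Hemolysis: washed human erythrocytes (2% w/v in PBS) incubated 24 h at 37 °C with compound at final 50, 100 and 200 μM. Ten replicates per concentration. Hemoglobin release read at 405 nm against water lysis as 100%; amphotericin B 1.5 μM was the positive control. SI = IC50 red cells / parasite IC50 (Sylvio X-10 amastigotes or Tulahuen 2 epimastigotes).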
# [2] = tested on: Salmonella typhimurium; test: Mutagenic activity in Salmonella typhimurium TA98 at 3 to 250 ug/plate by Ames test in presence of mouse liver S9 fraction; type: toxicity, organism-based; details: salmonella enterica subsp. enterica serovar typhimurium
# In short: (§2)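 Ames plate-incorporation assay with S. typhimurium TA98 in Vogel-Bonner E minimal glucose agar. Toxicity toward the bacteria was checked first. DMSO solutions were run in triplicate at five consecutive third-dilutions, starting at the highest non-toxic dose. Positive controls were 4-nitro-o-phenylenediamine (20.0 μg/plate) and 2-aminofluorene (10.0 μg/plate); DMSO was the negative control. Revertants were counted manually. A compound was called mutagenic when revertants were at least twice the negative control at two or more consecutive doses.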
# [3] = tested on: Trypanosoma cruzi; test: Antitrypanosomal activity against Trypanosoma cruzi Sylvio X-10 amastigotes infected in African green monkey Vero cells assessed as eradication of amastigotes after 5 days by Giemsa staining-based assay; type: functional, organism-based; details: Sylvio X-10, Vero, 120 h
# In short: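 VERO cells in RPMI 1640 with 10% hiFCS were allowed to adhere for 24 h at 37 °C in 5% CO₂, then infected with tissue-derived trypomastigotes at 10:1. Free parasites were washed off after 24 h, and cultures were treated at five compound doses (text gives 72 h / 5 days). Cultures were methanol-fixed and Giemsa-stained, and infected cells were counted among 300. Quadruplicates were run in three independent experiments. IC50/IC90 were obtained by sigmoidal regression.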
# [4] = Selectivity index, ratio of IC50 for African green monkey Vero cells to IC50 for Trypanosoma cruzi Sylvio X-10 amastigotes; type: toxicity, cell-based; details: read-out: Ratio IC50
# In short: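 VERO cytotoxicity: cells exposed 48 h at 37 °C, 5% CO2 to serial dilutions from a maximum of 2000 μM (DMSO stocks; DMSO <0.1% control); growth inhibition read by MTT at 570 nm. Amastigote IC50: Sylvio X-10-infected VERO cells, five doses, infected cells counted among 300 (Giemsa), quadruplicate, three experiments, sigmoidal fit. SI = IC50 VERO / IC50 amastigote.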
# [5] = tested on: Salmonella typhimurium; test: Mutagenic activity in Salmonella typhimurium TA98 at 3 to 250 ug/plate by Ames test; type: toxicity, organism-based; details: salmonella enterica subsp. enterica serovar typhimurium; in short: as §2
# [6] = tested on: Trypanosoma cruzi; test: Antitrypanosomal activity against Trypanosoma cruzi Tulahuen 2 epimastigotes assessed as growth inhibition after 5 days; type: functional, organism-based; details: Trypanosoma cruzi, Tulahuen 2, 120 h
# In short: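 Epimastigotes were grown axenically at 28 °C in BHI-tryptose with 5% FBS and seeded from a 5–7 day culture at 1 × 10⁶ cells/mL. Drug from a DMSO stock was added (final DMSO ≤0.4%; the control contained 0.4% DMSO). Duplicates were run. A600 was read at day 5, and % inhibition was calculated relative to day-0 and control readings. IC50 = concentration that halves the absorbance ratio.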
# [7] = tested on: Salmonella typhimurium; test: Mutagenic activity in Salmonella typhimurium TA98 at 0.04 to 4 ug/plate by Ames test in presence of mouse liver S9 fraction; type: toxicity, organism-based; details: salmonella enterica subsp. enterica serovar typhimurium; in short: as §2
# [8] = tested on: Salmonella typhimurium; test: Mutagenic activity in Salmonella typhimurium TA98 at 0.04 to 4 ug/plate by Ames test; type: toxicity, organism-based; details: salmonella enterica subsp. enterica serovar typhimurium; in short: as §2
# [9] = tested on: Salmonella typhimurium; test: Mutagenic activity in Salmonella typhimurium TA98 at 3.1 to 250 ug/plate by Ames test; type: toxicity, organism-based; details: salmonella enterica subsp. enterica serovar typhimurium; in short: as §2
# [10] = tested on: Salmonella typhimurium; test: Mutagenic activity in Salmonella typhimurium TA98 at 3.1 to 250 ug/plate by Ames test in presence of mouse liver S9 fraction; type: toxicity, organism-based; details: salmonella enterica subsp. enterica serovar typhimurium; in short: as §2
# [11] = tested on: Trypanosoma cruzi; test: Antitrypanosomal activity against Trypanosoma cruzi Sylvio X-10 amastigotes infected in African green monkey Vero cells assessed as eradication of amastigotes after 72 hrs by Giemsa staining-based assay; details: Sylvio X-10, Vero
# [12] = Cytotoxicity against African green monkey Vero cells assessed as growth inhibition at 25 uM after 48 hrs by MTT assay relative to control; type: cell-based; details: chlorocebus sabaeus, read-out: GI
# In short: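 VERO cells were exposed to serial dilutions in fresh medium of compounds dissolved in DMSO, for 48 h at 37 °C in 5% CO₂. A DMSO (<0.1%) negative control was included. Growth inhibition was read by MTT at 570 nm; nifurtimox was the positive control.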
# [13] = Selectivity index, ratio of IC50 for human RBC to IC50 for Trypanosoma cruzi Tulahuen 2 epimastigotes; in short: as §1
# [14] = tested on: Salmonella typhimurium; test: Mutagenic activity in Salmonella typhimurium TA98 at 6 to 500 ug/plate by Ames test; type: toxicity, organism-based; details: salmonella enterica subsp. enterica serovar typhimurium; in short: as §2
# [15] = tested on: Salmonella typhimurium; test: Mutagenic activity in Salmonella typhimurium TA98 at 6 to 500 ug/plate by Ames test in presence of mouse liver S9 fraction; type: toxicity, organism-based; details: salmonella enterica subsp. enterica serovar typhimurium; in short: as §2
smiles,measurement,setting,value
C=CCNC(=S)N/N=C/C=C/c1ccc([N+](=O)[O-])s1,Ratio IC50,[1],82
same,Activity,[2],Toxic
same,IC50,[3],1.29 µM
same,selectivity ratio,[4],60
same,Activity,[5],Toxic
same,IC50,[6],1.2 µM
C=CCn1c(-c2ccc([N+](=O)[O-])cc2)cs\c1=N/N=C/C=C/c1ccc([N+](=O)[O-])s1,Activity,[7],Toxic
same,Activity,[8],Toxic
same,IC50,[3],8.2 µM
same,selectivity ratio,[4],13
same,IC50,[6],3.3 µM
Br.C=CCn1c(-c2ccc(Cl)cc2)cs\c1=N/N=C/C=C/C=C/c1cccs1,IC50,[3],> 25 µM
same,Activity,[9],Non-toxic
same,Activity,[10],Non-toxic
same,IC90,[11],> 25 µM
same,IC50,[6],11 µM
C=CCn1c(-c2ccc(N)cc2)cs\c1=N/N=C/C=C/c1ccco1,Activity,[7],Non-toxic
same,Activity,[8],Non-toxic
same,IC50,[6],9 µM
O=[N+]([O-])c1ccc(/C=N/N=c2\[nH]c(-c3ccc(Cl)cc3)cs2)s1,"inhibition at 48 h, 25 µM",[12],> 50%
same,IC50,[6],4.9 µM
S=C(N/N=C/c1cccs1)Nc1ccccc1,Ratio IC50,[13],21
same,IC50,[6],4.7 µM
C=CCNC(=S)N/N=C/C=C/C=C/c1cccs1,IC50,[3],> 25 µM
same,Activity,[14],Non-toxic
same,Activity,[15],Non-toxic
same,IC90,[11],> 25 µM
same,IC50,[6],0.6 µM
